Assay results reported in ChEMBL document CHEMBL1137779, “Discovery of 2-[5-(4-chloro-phenyl)-1-(2,4-dichloro-phenyl)-4-ethyl-1H-pyrazol-3-yl]-1,5,5-trimethyl-1,5-dihydro-imidazol-4-thione (BPR-890) via an active metabolite. A novel, potent and selective cannabinoid-1 receptor inverse agonist with high antiobesity efficacy in DIO mice” (J Med Chem, 2009).
Activity calls are given as the source filed them. No cut-off for these calls is given here.

Assays:
Cannabinoid receptor 2 = Cannabinoid receptor 2 (Homo sapiens, UniProt P34972); experiment: Displacement of [3H]CP-55940 from human recombinant CB2R expressed in HEK293 cells; assay type: cell-based
Cannabinoid receptor 2, sequence (P34972 whole entry): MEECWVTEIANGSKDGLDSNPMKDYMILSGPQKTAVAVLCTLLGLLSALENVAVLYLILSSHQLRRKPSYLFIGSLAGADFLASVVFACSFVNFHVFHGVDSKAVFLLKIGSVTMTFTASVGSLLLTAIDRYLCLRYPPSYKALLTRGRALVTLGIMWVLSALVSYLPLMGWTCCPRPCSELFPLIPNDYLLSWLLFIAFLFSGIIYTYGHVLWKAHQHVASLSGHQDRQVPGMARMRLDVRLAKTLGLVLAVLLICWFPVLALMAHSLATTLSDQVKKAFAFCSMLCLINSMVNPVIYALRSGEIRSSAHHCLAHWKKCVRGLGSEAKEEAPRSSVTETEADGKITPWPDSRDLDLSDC

Cannabinoid receptor 1 [1] = molecular target: T1, Cannabinoid receptor 1 (Homo sapiens, UniProt P21554); experiment: biochemical; assay type: cell-based, HEK293
T1 sequence (P21554 whole entry): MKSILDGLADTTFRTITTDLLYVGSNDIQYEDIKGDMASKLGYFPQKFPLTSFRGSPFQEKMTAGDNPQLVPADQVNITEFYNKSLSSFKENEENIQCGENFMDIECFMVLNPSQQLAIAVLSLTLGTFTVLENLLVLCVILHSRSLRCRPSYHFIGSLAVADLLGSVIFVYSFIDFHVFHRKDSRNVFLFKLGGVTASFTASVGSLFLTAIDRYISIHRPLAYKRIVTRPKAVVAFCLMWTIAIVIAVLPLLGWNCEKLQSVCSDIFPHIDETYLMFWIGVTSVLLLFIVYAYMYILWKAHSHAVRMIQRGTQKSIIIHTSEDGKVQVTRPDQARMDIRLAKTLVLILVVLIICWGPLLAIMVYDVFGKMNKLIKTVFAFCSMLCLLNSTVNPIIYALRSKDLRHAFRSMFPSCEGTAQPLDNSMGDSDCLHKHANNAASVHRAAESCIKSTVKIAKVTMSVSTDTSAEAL

Homo sapiens = species: Homo sapiens; experiment: Selectivity ratio of IC50 for human recombinant CB2R to IC50 for human recombinant CB1R
Outline: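 hCB1- or hCB2-transfected HEK 293 stable clones; purified membranes (0.2-8 μg) incubated with 0.75 nM [3H]CP-55,940 plus test compound in 50 mM Tris-HCl, 5 mM MgCl2, 1 mM EDTA, 0.3% BSA, pH 7.4, 1.5 h at 30 °C. Nonspecific binding with 1 μM CP-55,940. Filtration, bound radioactivity counted; IC50 by nonlinear regression. Mean ± SD of at least three independent experiments.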

Cannabinoid receptor 1 [2] = molecular target: T1, Cannabinoid receptor 1; assay type: cell-based, HEK293
Mus musculus [3] = experiment: Induction of weight loss in diet induced obesity C57BL/6 mouse model at 10 mg/kg, po qd relative to control; assay type: functional
Outline: (§1)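 DIO mice, weight-matched into groups (n = 8/group), given vehicle (10% DMSO/10% Tween 80/80% H2O) or compound by oral gavage once daily for 29 days. Food intake and body weight recorded daily. Read-out is cumulative percentage body-weight change versus vehicle, reported as mean ± standard error.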

Brain [4] = experiment: Drug level in brain of diet-induced obesity C57BL/6 mouse model at 10 mg/kg, po; assay type: ADME, organism-based; set-up: dose 10 mg/kg, route oral; details: in vivo
Rattus norvegicus [5] = experiment: Suppression of food intake in Wistar rat spontaneously feeding model at 3 mg/kg, po after 6 hrs
Mus musculus [6] = experiment: Induction of weight loss in diet induced obesity C57BL/6 mouse model at 1 mg/kg, po after 29 days relative to control; assay type: functional; outline: as §1
Brain [7] = experiment: Drug level in brain of diet-induced obesity C57BL/6 mouse model at 1 mg/kg, po; assay type: ADME, organism-based; set-up: dose 1 mg/kg, route oral; details: in vivo
Mus musculus [8] = experiment: Induction of weight loss in po dosed diet induced obesity C57BL/6 mouse model assessed as minimum effective dose after 29 days; assay type: functional; outline: as §1
Rattus norvegicus [9] = experiment: Induction of weight loss in diet induced obesity Wistar rat model at 0.3 mg/kg, po qd after 29 days relative to control; assay type: functional
Mus musculus [10] = experiment: Induction of weight loss in diet induced obesity C57BL/6 mouse model at 0.1 mg/kg, po after 29 days relative to control; assay type: functional; outline: as §1
Rattus norvegicus [11] = experiment: Induction of weight loss in diet induced obesity Wistar rat model at 0.1 mg/kg, po qd after 29 days relative to control; assay type: functional
Mus musculus [12] = experiment: Reduction of food intake in diet induced obesity C57BL/6 mouse model at 0.1 mg/kg, po after 29 days; assay type: functional, organism-based; set-up: dose 0.1 mg/kg
Outline: (§2)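 Weight-matched DIO mice (n = 8/group) gavaged once daily with compound or vehicle (10% DMSO/10% Tween 80/80% H2O) for 29 days. Food consumed and body weight measured daily. Mean ± standard error.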

Brain [13] = experiment: Drug level in brain of diet-induced obesity C57BL/6 mouse model at 0.3 mg/kg, po; assay type: ADME, organism-based; set-up: dose 0.3 mg/kg, route oral; details: in vivo
Mus musculus [14] = experiment: Reduction of food intake in diet induced obesity C57BL/6 mouse model at 0.03 mg/kg, po after 29 days; assay type: functional, organism-based; set-up: dose 0.03 mg/kg; outline: as §2
Mus musculus [15] = experiment: Reduction of food intake in diet induced obesity C57BL/6 mouse model at 0.3 mg/kg, po after 29 days; assay type: functional, organism-based; set-up: dose 0.3 mg/kg; outline: as §2
Rattus norvegicus [16] = experiment: Suppression of food intake in Wistar rat spontaneously feeding model at 0.3 mg/kg, po after 6 hrs
Mus musculus [17] = experiment: Induction of weight loss in diet induced obesity C57BL/6 mouse model at 0.03 mg/kg, po after 29 days relative to control; assay type: functional; outline: as §1
Mus musculus [18] = experiment: Induction of weight loss in diet induced obesity C57BL/6 mouse model at 0.3 mg/kg, po after 29 days relative to control; assay type: functional; outline: as §1

Structure (SMILES)	IC50 (Cannabinoid receptor 2) [nM]	IC50 (Cannabinoid receptor 1 [1]) [nM]	Ratio IC50 (Homo sapiens)	further results
CCc1c(C2=NC3(CCCC3)C(=O)N2)nn(-c2ccc(Cl)cc2Cl)c1-c1ccc(Cl)cc1	1370	14.6	94	
Cc1c(C(=O)NC(=O)C(C)(C)N(C)C)nn(-c2ccc(Cl)cc2Cl)c1-c1ccc(Cl)cc1		82.9	35	
Cc1c(C2=NC(=S)C(C)(C)N2C)nn(-c2ccc(Cl)cc2Cl)c1-c1ccc(Cl)cc1	901	6.3	143	EC50 (Cannabinoid receptor 1 [2]): 8.5 nM
CCc1c(C2=NC(=O)C(C)(C)N2C)nn(-c2ccc(Cl)cc2Cl)c1-c1ccc(Br)cc1	768	16.3	47	
CCc1c(C2=NC3(CCCCC3)C(=O)N2)nn(-c2ccc(Cl)cc2Cl)c1-c1ccc(Cl)cc1	497	12.3	40	
COc1ccc(-c2c(C)c(C3=NC(=O)C(C)(C)N3C)nn2-c2ccc(Cl)cc2Cl)cc1	1060	212	5	
Cc1c(C2=NC(=O)C(C)(C)N2C2CC2)nn(-c2ccc(Cl)cc2Cl)c1-c1ccc(Cl)cc1	1950	95.2	21	
Cc1c(C2=NC(=O)C(C)(C)N2Cc2ccccc2)nn(-c2ccc(Cl)cc2Cl)c1-c1ccc(Cl)cc1	5130	197	26	
Cc1c(C2=NC(=O)C(C)(C)N2C)nn(-c2ccc(Cl)cc2Cl)c1-c1ccc(Cl)cc1	487	54.7	9	
CCCCN1C(c2nn(-c3ccc(Cl)cc3Cl)c(-c3ccc(Cl)cc3)c2C)=NC(=O)C1(C)C	4760	1110	4	
CCc1c(C2=NC(C)(C)C(=O)N2C)nn(-c2ccc(Cl)cc2Cl)c1-c1ccc(Cl)cc1	4330	33.8	128	EC50 (Cannabinoid receptor 1 [2]): 65.5 nM
CCc1c(C2=NC3(CCC3)C(=O)N2)nn(-c2ccc(Cl)cc2Cl)c1-c1ccc(Cl)cc1	3180	22.8	139	EC50 (Cannabinoid receptor 1 [2]): 12.3 nM
CCc1c(C2=NC(=O)C(C)(C)N2C)nn(-c2ccc(Cl)cc2Cl)c1-c1ccc(Cl)cc1	2740	12.9	213	EC50 (Cannabinoid receptor 1 [2]): 9.8 nM
Cc1c(C2=NC(C)(C)C(=O)N2)nn(-c2ccc(Cl)cc2Cl)c1-c1ccc(Cl)cc1	3500	53.4	66	
Cc1c(C(=O)NN2CCCCC2)nn(-c2ccc(Cl)cc2Cl)c1-c1ccc(Cl)cc1 [RIMONABANT]				Activity (Mus musculus [3]): 23.8%; Drug uptake (Brain [4]): 113 ng/g
CN1C(c2nn(-c3ccc(Cl)cc3Cl)c(-c3ccc(Cl)cc3)c2C2CC2)=NC(=O)C1(C)C	822	43.9	19	
CCCN1C(c2nn(-c3ccc(Cl)cc3Cl)c(-c3ccc(Cl)cc3)c2C)=NC(=O)C1(C)C	5510	854	7	
CCN1C(c2nn(-c3ccc(Cl)cc3Cl)c(-c3ccc(Cl)cc3)c2C)=NC(=O)C1(C)C	1170	107	11	
CN1C(c2cc(-c3ccc(Cl)cc3)n(-c3ccc(Cl)cc3Cl)n2)=NC(=O)C1(C)C	7950	325	24	
Cc1c(C2=NC(C)(C)C(=O)N2C)nn(-c2ccc(Cl)cc2Cl)c1-c1ccc(Cl)cc1	3250	33.6	97	
Cc1c(C2=NC(=O)C(C)(C)N2C)nn(-c2ccc(Cl)cc2Cl)c1-c1ccc(C(F)(F)F)cc1	3970	15.9	250	EC50 (Cannabinoid receptor 1 [2]): 81 nM
Cc1c(C2=NC(=O)C(C)(C)N2C)nn(-c2ccc(Cl)cc2Cl)c1-c1ccc(Br)cc1	1100	47.4	23	
C=CCN1C(c2nn(-c3ccc(Cl)cc3Cl)c(-c3ccc(Cl)cc3)c2C)=NC(=O)C1(C)C	2880	249	12	
CCc1c(C2=NC(C)(C)C(=O)N2)nn(-c2ccc(Cl)cc2Cl)c1-c1ccc(Cl)cc1	10300	32.6	314	EC50 (Cannabinoid receptor 1 [2]): 20.2 nM; Activity (Rattus norvegicus [5]): Active; Activity (Mus musculus [6]): 27.4%; Drug uptake (Brain [7]): 1118 ng/g; MED (Mus musculus [8]): 0.1 mg/kg
CCc1c(C2=NC(=S)C(C)(C)N2C)nn(-c2ccc(Cl)cc2Cl)c1-c1ccc(Cl)cc1	4750	12	396	EC50 (Cannabinoid receptor 1 [2]): 5.1 nM; Activity (Rattus norvegicus [9]): 9.5%; Activity (Mus musculus [10]): 19.4%; Activity (Rattus norvegicus [11]): 5.1%; Activity (Mus musculus [12]): Active; Drug uptake (Brain [13]): 243 ng/g; Activity (Mus musculus [14]): Active; MED (Mus musculus [8]): 0.03 mg/kg; Activity (Mus musculus [15]): Active; Activity (Rattus norvegicus [16]): Active; Activity (Mus musculus [17]): 14.7%; Activity (Mus musculus [18]): 25.4%
CN1C(c2nn(-c3ccc(Cl)cc3Cl)c(-c3ccc(Cl)cc3)c2Br)=NC(=O)C1(C)C	1570	42.5	37	
